Results of several laboratories.
Protocols differ between the studies behind these lines.
Target: Mitogen-activated protein kinase kinase kinase 7 (MAP3K7, Homo sapiens, UniProt O43318)
Sequence (O43318 1-606, as in one of the studies): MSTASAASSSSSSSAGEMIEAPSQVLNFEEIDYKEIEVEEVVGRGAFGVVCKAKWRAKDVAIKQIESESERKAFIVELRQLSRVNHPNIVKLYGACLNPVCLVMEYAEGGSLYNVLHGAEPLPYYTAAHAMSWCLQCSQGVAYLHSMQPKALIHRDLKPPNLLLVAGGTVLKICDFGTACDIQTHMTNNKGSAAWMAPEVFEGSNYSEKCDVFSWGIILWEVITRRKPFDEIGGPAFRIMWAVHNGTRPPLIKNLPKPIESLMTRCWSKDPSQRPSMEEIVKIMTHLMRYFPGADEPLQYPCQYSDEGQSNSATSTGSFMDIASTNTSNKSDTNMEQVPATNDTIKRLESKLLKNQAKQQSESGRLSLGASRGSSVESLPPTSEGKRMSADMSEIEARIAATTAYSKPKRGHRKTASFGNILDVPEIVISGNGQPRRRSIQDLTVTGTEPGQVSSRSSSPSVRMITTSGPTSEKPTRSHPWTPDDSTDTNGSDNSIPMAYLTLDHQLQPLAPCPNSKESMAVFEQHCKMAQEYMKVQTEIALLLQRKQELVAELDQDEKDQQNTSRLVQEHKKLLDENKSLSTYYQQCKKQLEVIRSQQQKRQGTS

`CCCCC(=O)Nc1ccc(-c2ccc3ncn(CCC)c(=O)c3c2)cn1` gave a remaining binding of 87% (binding, competition with immobilised ligand; 0.5 µM).
The inhibition of `Cc1cc(O)c(-c2ccc([C@@H](C)CN(C)C)cc2)c2c1[nH]c(=O)c1sccc12` is reported as -18.1% (enzyme activity, inhibitor; 0.1 µM).
`CN1CCN(C(=O)c2ccc(NC(=O)Nc3ccc(N(C)c4ccnc(Nc5ccc(CS(C)(=O)=O)cc5)n4)cc3)cc2)CC1` gave a remaining binding of 25% (binding, competition with immobilised ligand; 1 µM).
The remaining activity of `CS(=O)(=NC#N)c1ccccc1Nc1nc(Nc2ccc(CO)nc2)ncc1Cl` (centres unmarked) is reported as 55.8% (enzyme activity, inhibitor; 1 µM).
For `CC#CC(=O)N1CCC[C@H]1c1nc(-c2ccc(C(=O)Nc3ccccn3)cc2)c2c(N)nccn12`, the inhibition was 12% (enzyme activity, inhibitor; 1 µM).
With `CS(=O)(=O)c1ccccc1Nc1nc(Nc2ccnc(CO)c2)ncc1Cl` the remaining activity was 70.7% (enzyme activity, inhibitor; 1 µM).
With `C=CC(=O)N1CCC([C@@H]2CCNc3c(C(N)=O)c(-c4ccc(Oc5ccccc5)cc4)nn32)CC1` the inhibition was 19% (enzyme activity, inhibitor; 1 µM).
`C[C@H]1CC[C@H](n2c3cnccc3c3cnc(Nc4ccc5c(n4)CCN(C(=O)CO)C5)nc32)CC1` has a remaining binding of 47% (binding, competition with immobilised ligand; 1 µM).
